Experiments:
HCT-116 = assay: Cytotoxicity against human HCT-116 cells assessed as reduction in cell viability incubated for 48 hrs by MTT assay; format: functional, cell-based; settings: HCT-116, 48 h
Method in brief: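 Antiproliferative test on HCT-116 colon tumour cells, read out by MTT; activity expressed as IC50.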

HL-60 = assay: Cytotoxicity against human HL-60 cells assessed as reduction in cell viability incubated for 48 hrs by WST-1 assay; format: functional, cell-based; settings: HL-60, 48 h
Method in brief: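 HL-60 promyelocytic leukaemia cells, with proliferation read out by WST-1; activity expressed as IC50.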

SMILES | IC50 (HCT-116) | IC50 (HL-60)
O=C1C=CC(=O)c2c1[nH]c1ccccc21 | 0.763 µM | 1 µM
CC1=CC(=O)c2[nH]c3ccc(C(F)(F)F)cc3c2C1=O | 0.921 µM | 1.13 µM
CC1=CC(=O)c2[nH]c3ccc(F)cc3c2C1=O | 2.7 µM | 4.4 µM
COc1cc2[nH]c3c(c2cc1OC)C(=O)C(C)=CC3=O | 4.09 µM | 8.95 µM
CC1=CC(=O)c2[nH]c3cc(Cl)ccc3c2C1=O | 0.895 µM | > 10 µM
COCn1c2c(c3ccccc31)C(=O)C=C(C)C2=O | > 10 µM | > 10 µM
COc1cc(OC)c2c3c([nH]c2c1)C(=O)C=C(C)C3=O | > 10 µM | 7.26 µM
COCn1c2c(c3ccccc31)C(=O)C=CC2=O | 1.31 µM | 1.38 µM
CC1=CC(=O)c2[nH]c3cc([N+](=O)[O-])ccc3c2C1=O | 1.37 µM | 1.58 µM
COc1cc(OC)c2[nH]c3c(c2c1)C(=O)C(C)=CC3=O | 3.6 µM | 3.82 µM
CC1=CC(=O)c2[nH]c3cc(C)ccc3c2C1=O | 1 µM | 6.93 µM
COc1ccc(OC)c2c3c([nH]c12)C(=O)C=C(C)C3=O | 1.84 µM | 2.27 µM
CC1=CC(=O)c2[nH]c3ccc([N+](=O)[O-])cc3c2C1=O | 0.569 µM | 1.03 µM
CC1=CC(=O)c2[nH]c3cc(F)ccc3c2C1=O | 1 µM | 1.47 µM
COc1ccc2[nH]c3c(c2c1OC)C(=O)C(C)=CC3=O | > 10 µM | > 10 µM
CC1=CC(=O)c2[nH]c3cc4ccccc4cc3c2C1=O | > 10 µM | 5.27 µM
CC1=CC(=O)c2[nH]c3cc(C(F)(F)F)ccc3c2C1=O | > 10 µM | 6.02 µM
COCn1c2c(c3ccccc31)C(=O)C(C)=CC2=O | 6.49 µM | 3.92 µM
CC1=CC(=O)c2[nH]c3ccc4ccccc4c3c2C1=O | > 10 µM | > 10 µM
CC1=CC(=O)c2[nH]c3ccc(C)cc3c2C1=O | 2.03 µM | > 10 µM
COc1ccc2[nH]c3c(c2c1)C(=O)C(C)=CC3=O | 1.6 µM | 3.41 µM
COc1ccc2c3c([nH]c2c1)C(=O)C=C(C)C3=O | 0.992 µM | 1.75 µM
CC1=CC(=O)c2[nH]c3ccc(Cl)cc3c2C1=O | 2.21 µM | 1.28 µM
CC1=CC(=O)c2[nH]c3ccccc3c2C1=O [MURRAYAQUINONE A] | 3.72 µM | 3.02 µM
